# Source: PubChem
# The list is not random: actives were taken first. Their share in the collection is about 1.8%.
# DDE Tn6 FP inh = DD(E)-Tn6 binding inhibition, primary FP screen; Fibrin DD(E) TRITC-Tn6 fluorescence polarization displacement; inhibition, % at 8.3 µM; 370,000 tested, 0.21% active; AID 720509;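 active means inhibition above a per-campaign cutoff: mean of compounds within control limits plus 3 SD, cut at about 15% in these data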;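 further: 0% = median of all compound wells on the plate and 100% = blocking peptide control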
# Target sequence (P02675 whole entry, looked up): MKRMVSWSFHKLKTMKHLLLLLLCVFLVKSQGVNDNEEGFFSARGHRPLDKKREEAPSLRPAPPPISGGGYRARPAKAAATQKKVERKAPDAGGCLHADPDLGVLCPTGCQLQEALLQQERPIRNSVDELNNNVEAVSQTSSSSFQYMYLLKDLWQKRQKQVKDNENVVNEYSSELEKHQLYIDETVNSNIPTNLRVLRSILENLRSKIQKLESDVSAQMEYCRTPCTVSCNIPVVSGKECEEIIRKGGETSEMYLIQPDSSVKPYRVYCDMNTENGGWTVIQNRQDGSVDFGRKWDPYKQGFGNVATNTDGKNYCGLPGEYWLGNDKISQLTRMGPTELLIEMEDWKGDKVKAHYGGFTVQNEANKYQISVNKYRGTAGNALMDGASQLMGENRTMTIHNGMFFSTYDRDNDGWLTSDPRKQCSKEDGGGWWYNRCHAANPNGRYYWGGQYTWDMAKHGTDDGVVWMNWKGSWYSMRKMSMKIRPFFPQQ
# CAL PDZ FP-1 = blocks peptide binding to the human CAL PDZ domain; inhibition, % at 24.9 µM; 300,000 tested, 0.92% active; purified CAL PDZ, TMR-peptide fluorescence polarization, 1 h; Q9HD26;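 active means mean inhibition of at least 30% with at least half of replicates also reaching 30%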;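 further: 0% = DMSO neutral control and 100% = excess unlabeled competitor peptide PRC23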
# ARNT-TACC3 inh = disrupts binding between human ARNT and TACC3; AlphaScreen His-ARNT PAS-B/GST-TACC3 binding, luminescence; TACC3 fragment carries E629A point mutation; AID 623870; inhibition, % at 9.99 µM; 390,000 tested, 0.66% active; Q9Y6A5;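 active means mean inhibition of replicates at least 50% and at least half of replicates each reaching 50%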;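 further: 0% = complete ARNT plus TACC3 wells and 100% = ARNT alone without TACC3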
# GRK2 aptamer HTS = blocks RNA aptamer binding to human GRK2; 330,000 tested, 0.59% active; AID 488847; inhibition of aptamer binding, % at 10 µM; P25098; bead flow cytometry, FAM-aptamer displacement from GRK2;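 active means inhibition of aptamer binding above 40%, roughly 3 SD of noise, on plates passing a quality check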;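 further: median bead fluorescence of bound FAM aptamer so fluorescent compounds give negative values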
# DDE Tn7 FP inh = disrupts Tn7 cyclic peptide binding to fibrin D-Dimer-E complex | FP displacement of FITC-Tn7 peptide from fibrin DD(E); 0% = median of compound wells per plate | inhibition, % at 8.3 µM | 370,000 tested, 0.13% active | P02675;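 active means inhibition above the mean of compounds falling within the control limits plus 3 SD of them, cut at about 14% in these data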;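 further: 0% = plate median of compound wells and 100% = 10 µM Aha-Tn7 peptide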
#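 Also added: labelled Tn7 tracer, 0.1 µM; Assay system: human fibrin DD(E) protein; Amount: 2 µM fibrin DD(E); Schedule: 10 min compound pre-incubation, 3 h probe incubation at room temperature; Repeats: one replicate per compound; Read-out basis: percent inhibition; Measured by: fluorescence polarization of the labelled Tn7 tracer.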
# CAL PDZ FP-2 = blocks peptide binding to human CAL PDZ domain. AID 504414. purified CAL PDZ, TMR-peptide fluorescence polarization, 1 h. 330,000 tested, 0.02% active. inhibition, % at 20 µM;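 active means highest replicate inhibition of at least 40%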;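 further: plate controls were DMSO neutral control wells for no effect and unlabeled competitor peptide control wells for full effect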
#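 Test system: purified CerCALP PDZ construct; Compound dosing: one concentration, 20 µM compound; Also added: TMR-labelled reporter peptide T*-PRC34 bound in PDZ groove; Read-out: inhibition from polarization loss; Controls: unlabelled peptide and DMSO controls; Signal: FP readout, S and P plane fluorescence; Incubation: 1 h at RT.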
# ARNT Alpha ctr = counter-screen for ARNT/TACC3 inhibitors: AlphaScreen artifacts | AC50, µM (highest dose often 68 µM), without a hit: at the top dose activity change, negative = signal decrease | shares compounds with ARNT-TACC3 inh | His-ARNT PASB-GST AlphaScreen artifact counter-screen, luminescence | 1,200 tested, 50% active;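 active means every separate test run was called active for a drop in luminescence, with AC50 within twice the top valid dose, actives reach about 71 µM in these data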
# * = called active by the depositor; · = no result shown; + = active, no number; [ ] = another dose, or the depositor's remark.
SMILES,DDE Tn6 FP inh,CAL PDZ FP-1,ARNT-TACC3 inh,GRK2 aptamer HTS,DDE Tn7 FP inh,CAL PDZ FP-2,ARNT Alpha ctr
O=C(Nc1ccc2ccccc2n1)c1cc(-c2ccccc2)on1,·,·,·,·,·,·,3%[38 µM]
C[C@H]1CN([C@@H](C)CO)C(=O)Cc2cc(NC(=O)Nc3cccc4ccccc34)ccc2O[C@@H]1CN(C)Cc1ccc(Oc2ccccc2)cc1,·,·,61*,·,·,·,34µM*
O=C(Nc1nnc(-c2ccco2)o1)c1cccc(Cl)c1,-1,-2,11,2,-6,-2,·
Cn1c(CNc2ccccc2O)nc2ccccc21,-3,1,67*,3,5,0,-32%
Cc1cccc(NC(=O)c2cc(-c3ccccc3)on2)n1,·,·,·,·,·,·,3%[38 µM]
c1ccc(Nc2nc(-c3ccccn3)cs2)cc1,-17,-3,66*,0,1,0,49µM*
CC(C)(C)c1ccc(-c2nnc(SCc3cccc4ccccc34)n2Cc2ccco2)cc1,-6,·,·,·,-7,·,·
Oc1[nH]c2ccccc2c1N=Nc1ccccn1,-2,3,0,·,-3,-2,·
COc1ccc(S(=O)(=O)Nc2ccc3c(c2)C(=O)N([C@@H](C)CO)C[C@H](C)[C@H](CN(C)S(=O)(=O)c2ccc(C)cc2)OCCCC[C@H](C)O3)cc1,·,·,-1,·,·,·,·
COc1ccc(OC)c(NC(=O)CN2c3cccc4cccc(c34)S2(=O)=O)c1,-2,-5,2,2,0,-1,·
COc1ccc(CN(C)C[C@@H]2Oc3ccc(NC(=O)CCN4CCOCC4)cc3C(=O)N([C@H](C)CO)C[C@H]2C)cc1,·,·,4,·,·,·,·
CCN(CC)CCCNc1nc2ccccc2c2[nH]c3ccc(OC)cc3c12,3,-3,57*,·,2,13,-34%
Cn1c(N)c(C(=O)c2cc(-c3ccccn3)nc3ccccc23)c(=O)[nH]c1=O,-6,8,29*,·,-6,-4,-15%
Cc1cc(=O)nc2c3ccccc3n(C(C)C(=O)Nc3cc(F)ccc3F)n12 (stereo not drawn),0,4,20,0,7,0,·
Oc1c(C(c2ccccc2Cl)N2CCCC2)ccc2cccnc12 (stereo not drawn),-8,-6,74*,0,0,-3,8.4µM*
C[C@H]1CN([C@@H](C)CO)C(=O)Cc2cc(NC(=O)Nc3cccc4ccccc34)ccc2O[C@H]1CN(C)CC1CCCCC1,·,·,52*,·,·,·,-31%[42 µM]
c1ccc(N=Nc2ccc3cccccc2-3)cc1,5,·,57*,2,-7,-1,3.2µM*
Cc1ccc(S(=O)(=O)Nc2ccc3c(c2)C(=O)N([C@@H](C)CO)C[C@@H](C)[C@@H](CN(C)S(=O)(=O)c2cn(C)cn2)O3)cc1,·,·,11,·,·,·,·
O=C(NC(Cc1c[nH]c2ccccc12)C(=O)O)OCC1c2ccccc2-c2ccccc21 (stereo not drawn),3,·,·,·,-3,·,·
CCSc1nnc(NC(=O)C2CCCCC2C(=O)O)s1 (stereo not drawn),2,3,+,0,0,0,0%
Cc1cc(NC(c2cccnc2)c2ccc3cccnc3c2O)no1 (stereo not drawn),-6,-7,63*,2,4,0,11µM*
CN(CC(=O)O)Cc1nc2ccccc2[nH]1,6,-2,88*,0,8,-1,51µM*
O=C(Nc1ccc(Br)cn1)c1cccc(C(=O)Nc2ccc(Br)cn2)c1,-1,0,+,0,-8,-1,-1%
O=C(CNCc1ccccn1)Nc1ccc([N+](=O)[O-])cc1C(=O)Nc1ccccc1F,-7,1,62*,3,1,-2,28µM*
CC1(C)CC(NC(=O)c2cc(S(=O)(=O)N3CCOCC3)c(Cl)cc2Cl)CC(C)(C)N1,6,-3,·,5,-1,-1,·
SMILES,DDE Tn6 FP inh,CAL PDZ FP-1,ARNT-TACC3 inh,GRK2 aptamer HTS,DDE Tn7 FP inh,CAL PDZ FP-2,ARNT Alpha ctr
COCCn1c(-c2ccc(OC)cc2)cnc1SCC(=O)Nc1cc(C)on1,-2,2,-9,3,-1,-1,·
c1ccc(-c2nnc(-c3ccccn3)nc2N2CCC(C3CCCCC3)C2)cc1 (stereo not drawn),·,·,·,·,·,·,5.3µM*
Cc1cc(C)c(NC(=O)CSc2nnc(-c3ccccn3)n2N)c(Cl)c1,3,0,54*,0,0,-5,-21%
CC1CCN(CCCn2c(=S)[nH]c3c(sc4ccc([N+](=O)[O-])cc43)c2=O)CC1,-10,-3,1,1,2,1,·
c1ccc(-c2nn[nH]n2)nc1,-3,-9,67*,1,0,-1,53µM*
Oc1ccc(Cl)cc1CNc1cccc2cccnc12,-2,·,65*,0,-10,1,-31%
CC(C)NC(=O)Nc1ccc2c(c1)CC(=O)N([C@@H](C)CO)C[C@@H](C)[C@@H](CN(C)CC1CC1)O2,·,·,-12,·,·,·,·
Cc1nn(C)cc1NC(=O)C[C@@H]1CC[C@@H]2[C@@H](COc3ccc(NC(=O)c4cccc(F)c4)cc3C(=O)N2C)O1,·,·,-9,·,·,·,·
CCN(CC)c1ccc(/C=N/NC(=O)c2ccc3nc[nH]c3c2)c(O)c1,·,0,55*,·,·,2,41µM*
O=C(CSc1nnc(-c2ccccn2)o1)Nc1ccccc1F,-4,-3,59*,2,-6,-3,-10%
c1ccc(-c2n[nH]c(-c3ccccn3)n2)nc1,-10,4,60*,0,-2,0,7.5µM*
COc1ccc(C(=O)NNC(=O)Cc2coc3cc(OC)ccc23)cc1,3,0,57*,7,2,-2,-7%
CC(=O)N(C)C[C@@H]1[C@@H](c2ccc(-c3ccc(F)cc3)cc2)[C@H](CO)N1C(C)=O,·,·,-5,·,·,·,·
CCn1c(Cc2ccccc2)nnc1SCC(=O)Nc1ccc(N)cc1,-2,-1,57*,3,-1,0,-10%
O=C(C[C@@H]1CC[C@@H]2[C@H](COC[C@H](O)CN2CCC(F)(F)F)O1)NCC1CCCCC1,·,·,-6,·,·,·,·
Cc1ccc(OCC(=O)c2cc(C)c(C)cc2C)c([N+](=O)[O-])n1,2,0,6,1,3,0,·
Oc1c(C(c2ccc(Cl)cc2)N2CCCC2)cc(Cl)c2cccnc12 (stereo not drawn),0,-2,55*,0,-4,0,6.5µM*
CC(=O)NC1=NC(=O)/C(=C/c2cn(C(C)=O)nc2-c2ccccc2)S1,4,1,54*,1,1,-4,-16%
C=CCN1C(=O)c2ccc(C(=O)N(CC)CC(=O)Nc3ccc(OC)cc3)cc2C1=O,0,-3,-2,0,2,-1,·
O=C(N[C@H]1CC[C@H](CCn2cc(-c3ccccn3)nn2)O[C@@H]1CO)c1ccc(F)cc1,·,·,59*,·,·,·,59µM*
